NOD2-RIPK2 inh – NOD2-RIPK2 protein interaction inhibition | O43353 | CHO BLA complementation NOD2-RIPK2, CCF4 ratio | inhibition, % at 4.98 µM | 360,000 tested, 0.38% active | AID 624267; in the data active = inhibition above about 21%;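 note: 0% = vehicle only and 100% = reference blocker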
Target sequence (O43353 whole entry, looked up): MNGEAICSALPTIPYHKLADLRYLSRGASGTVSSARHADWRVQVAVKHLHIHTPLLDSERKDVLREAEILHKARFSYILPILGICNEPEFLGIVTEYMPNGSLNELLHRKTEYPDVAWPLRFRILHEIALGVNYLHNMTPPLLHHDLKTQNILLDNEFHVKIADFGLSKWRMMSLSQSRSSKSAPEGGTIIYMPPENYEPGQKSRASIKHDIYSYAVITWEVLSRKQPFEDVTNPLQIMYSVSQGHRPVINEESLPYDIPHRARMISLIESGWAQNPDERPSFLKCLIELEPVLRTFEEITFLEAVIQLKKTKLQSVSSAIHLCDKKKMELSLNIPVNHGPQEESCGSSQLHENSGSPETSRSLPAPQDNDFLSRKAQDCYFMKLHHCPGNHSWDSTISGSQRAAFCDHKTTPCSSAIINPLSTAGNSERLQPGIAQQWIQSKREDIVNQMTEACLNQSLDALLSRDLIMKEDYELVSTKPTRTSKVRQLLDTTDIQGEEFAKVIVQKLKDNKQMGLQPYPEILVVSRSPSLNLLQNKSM
TLR9-MyD88 block – blocks human TLR9 binding to MyD88; 340,000 tested, 0.21% active; CHO BLA complementation TLR9-MyD88, CCF4 FRET ratio; inhibition, % at 4.98 µM;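 active = inhibition above the mean over all tested compounds plus 3 SD, cut at about 21% in these data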;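 note: 0% = DMSO only wells and 100% = clavulanate BLA inhibitor control wells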
ABHD5 PLIN5 PPI – ABHD5-PLIN5 protein interaction inhibition | Q00G26+Q8WTS1 | Split G. princeps luciferase complementation, luminescence, 4 h | inhibition, % at 4 µM | 360,000 tested, 0.78% active | AID 602281;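 active = inhibition above the mean inhibition across every tested compound plus 3 SD, cut at about 22% in these data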;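 note: 0% = DMSO only wells and the 100% control is not disclosed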
TLR4 MyD88 comp – inhibitors of human TLR4-MyD88 binding; O00206+Q99836; HeLa CL3-4 TLR4/MyD88 BLA complementation, FRET ratio; inhibition, % at 8.4 µM; 200,000 tested, 0.18% active; in the data active = inhibition above about 25%;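 note: 0% = vehicle and 100% = reference inhibitor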
Dynein cargo inh – blocks dynein driven cargo transport along microtubules; 3617.4 mouse cells, GR-EGFP nuclear translocation imaging; test concentration mostly 20 µM; stimulated with dexamethasone, 1 µM; stronger effect = lower value; z-score, hits read low; 220,000 tested, 0.47% active; AID 1381;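 active = plate z-score of nuclear minus cytoplasmic receptor signal below a set negative limit, without overly bright fluorescence or cell loss, cut at about -3.5 in these data, passing the limit was not always enough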;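 note: z-score of nuclear minus cytoplasmic ring GR-EGFP intensity difference per well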
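Buffer or medium: tet-free medium with charcoal-stripped serum / Also added: dexamethasone agonist, 1.0 µM final, for 30 min / Timing: induction 48 h, compound 1 h, agonist 30 min / Measured by: high-content fluorescence imaging after fixation / Read-out: nuclear-to-cytoplasmic GR-EGFP distribution per well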
B2AR ag – human beta-2 adrenergic receptor agonism by FAP; 340,000 tested, 0.43% active; P07550; Am2.2-beta2AR cells, FAP receptor internalization, flow cytometry; response, % (no concentration beside the values);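 active = response above a set limit, near 3 SD of response in nonfluorescent compounds, cut at about 42% in these data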
B2AR ag CP1 – agonists of human beta-2 adrenergic receptor | shares compounds with B2AR ag | Am2.2-beta2AR cells, FAP surface receptor, flow cytometry; stronger effect = lower value | percent response (surface receptor), % at 10 µM | 1,100 tested, 25% active | AID 540358;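 active = surface receptor percent response at or below 58%, roughly 3 SD from nonfluorescent compounds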
B2AR FAP counter – fluorescence artifact in beta-2AR agonist FAP counterscreen; shares compounds with B2AR ag; Am2.2 cells, FAP fluorogen flow cytometry; stronger effect = lower value; calls only at 10 µM; 1,100 tested, under 10 active; AID 588765;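 active = percent response below a set limit in fluorescence channel 1 and below 50% in channel 8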
The depositor's hits bear a star; i = inactive; x = not tested or not shown. Compounds with a hit are over-represented: about 1.6% of the library has one in this group of screens.

SMILES	NOD2-RIPK2 inh	TLR9-MyD88 block	ABHD5 PLIN5 PPI	TLR4 MyD88 comp	Dynein cargo inh	B2AR ag	B2AR ag CP1	B2AR FAP counter
Cc1cc(C)n(-c2nc(NC(C)C)nc(NC(C)C)n2)n1	-1	-7	-2	6	-0.66	-2	115	i
CN(CCOc1ccc(-c2ccn(S(=O)(=O)c3cccc4ccccc34)n2)cc1)c1ccccn1	12	12	2	4	-0.28	76*	39*	i
O=S(=O)(c1ccccc1)N1N=C(c2ccc(Cl)cc2)CC1c1ccco1 (configuration not stated)	1	-10	18	x	x	21	x	x
CCOc1ccc2oc(C(=O)NCC(C)(C)CN(C)C)c(C)c2c1	-6	-3	9	-9	0.39	55*	103	i
COc1cccc(C(C)(O)c2nc(-c3ccc(OC)nc3)cs2)c1 (configuration not stated)	-7	x	-9	x	x	x	x	x
COc1cccc(NC2c3ccccc3C(=O)N2Cc2ccco2)c1 (configuration not stated)	-2	6	3	4	-1.1	69*	104	i
COC(=O)Cn1cnc(C(=O)Nc2ccc(C)c(C)c2)n1	-2	3	-7	x	x	2	x	x
O=C1c2ccccc2COc2ccc(O)cc21	-4	-3	-4	-1	-0.86	3	x	x
Cc1cc(C)c2c(N)c(-c3nnc(SCc4ccc(Cl)cc4)n3C)sc2n1	-1	8	2	x	0.75	111*	21*	i
COC(=O)c1ccc(CNC(=O)C(Cc2ccccc2)NC(=O)c2ccccc2)cc1 (configuration not stated)	-2	0	-4	x	x	x	x	x
COc1ccc(NC(=O)C2Cc3c(-c4ccc5c(c4)OCO5)ccnc3O2)cc1OC (configuration not stated)	-1	x	12	x	x	x	x	x
CS(=O)(=O)Nc1cccc(NC(=O)C2Cc3c(-c4cccc(F)c4)ccnc3O2)c1 (configuration not stated)	7	x	-8	x	x	x	x	x
O=C(NCCN1CCNC1=O)c1ccc2sc([C@@H]3O[C@H](CO)[C@H](O)[C@H](O)[C@H]3O)nc2c1	-2	x	-12	x	x	x	x	x
CN(CCOc1ccc(-c2ccn(S(=O)(=O)c3c(Cl)cccc3Cl)n2)cc1)c1ccccn1	-4	-9	1	-4	0.26	-2	x	x
CC(NC(=O)c1cc(S(=O)(=O)N(C)C)ccc1Cl)c1ccc(-n2ccnc2)cc1 (configuration not stated)	2	10	-2	x	x	6	x	x
CC(=O)c1cccc(N=c2scc(-c3ccc(S(=O)(=O)N4CCOCC4)cc3)n2CCO)c1	0	-7	-4	-6	0.53	104*	117	i
Cc1cc(N2CCN(c3ccc([N+](=O)[O-])c4cccnc34)CC2)c2ccccc2n1	12	-8	6	0	-0.93	95*	80	i
O=C1CC(C(=O)Nc2ccc(C(=O)N3CCOCC3)cc2)C2(CCCCC2)O1 (configuration not stated)	9	-14	2	-15	1.1	52*	136	i
CCOC(=O)c1c(C)[nH]c(C)c1C(=O)COC(=O)c1cccc(S(=O)(=O)N(CC)CC)c1	3	8	-9	-9	-0.6	44*	118	i
Clc1ccc(C[n+]2csc3ccccc32)cc1	4	5	-3	7	1.9	7	x	x
CCOc1cc(C(=S)N2CCOCC2)ccc1OS(=O)(=O)c1ccccc1[N+](=O)[O-]	-11	-1	3	-4	0.3	6	87	i
O=[N+]([O-])c1ccc2nc(CCCc3nc4ccc([N+](=O)[O-])cc4[nH]3)[nH]c2c1	-8	1	0	-2	0.32	54*	121	i
O=C(COC(=O)/C=C/c1ccc(F)cc1)Nc1ccc2[nH]c(=O)[nH]c2c1	-5	-8	1	x	x	-1	x	x
OC[C@@H]1CN(Cc2ccccc2)C[C@H](n2ccc3c(N4CCCC4)ncnc32)O1	-10	x	-6	x	x	x	x	x
COc1ccc(NC(=O)CSc2nc3ccsc3c(=O)n2CCC(=O)O)cc1	-16	-16	3	x	x	x	x	x
SMILES	NOD2-RIPK2 inh	TLR9-MyD88 block	ABHD5 PLIN5 PPI	TLR4 MyD88 comp	Dynein cargo inh	B2AR ag	B2AR ag CP1	B2AR FAP counter
Cc1cccc(NC(=O)CSc2c3c(nc4ccccc24)CCC3)n1	-10	-5	1	-8	1.4	-5	x	x
OCc1ccccc1N=c1ssnc1Cl	x	x	x	13	0.066	x	x	x
O=C(COc1ccccc1F)N1c2ccccc2CCc2ccccc21	-6	-6	1	4	-0.39	63*	15*	i
COc1ccc(NC(=O)c2cccc([N+](=O)[O-])c2)cc1	0	3	-1	-7	-0.015	-13	x	x
CC(C)c1cc(=O)oc2c3c4c(cc12)CCCN4CCC3	7	1	1	6	0.66	-3	x	x
CCCCN(CCCC)c1nc2ccccc2nc1NS(=O)(=O)c1ccc(NC(C)=O)cc1	-1	4	-4	-5	-0.43	119*	28*	i
O=C(Nc1cccc(-c2nc3ccccc3s2)c1)c1cccs1	1	13	4	-1	0.12	52*	46*	i
COc1ccc(Cl)cc1-c1cc(C(=O)NCc2ccc(C(F)(F)F)cc2)[nH]n1	5	x	-6	x	x	x	x	x
Cc1ccc(S(=O)(=O)N2CCC(C(=O)Nc3nnc(-c4ccc(F)cc4)s3)CC2)cc1	-4	1	-6	-7	-0.061	65*	102	i
CCNC(=O)C1(C)CCCN(Cc2csc(-c3ccccc3)n2)C1 (configuration not stated)	-9	x	-2	x	x	x	x	x
Cc1nn(Cc2ccccc2)c(C)c1C(=O)NCC(c1cccs1)N1CCOCC1 (configuration not stated)	1	1	2	x	x	63*	109	i
CCOc1cc(-c2c(C)c(CC)nc(N)c2C#N)ccc1O	2	-10	-4	5	-0.93	69*	103	i
